Assay results from PMC3186881 (Chemico-biological interactions, 2011).
Peptide text beside a SMILES is read from it. * marks the point of attachment. Cbz = O=C(OCc1ccccc1)*; CH2F = FC*

Legend:
Jurkat cells [1] = assay: DNA fragmentation; type: cell-based; details: 24 h
Jurkat cells [2] = assay: Cell viability by trypan blue exclusion; type: cell-based; details: for cell viability (trypan blue exclusion): 100 nM
Jurkat cells [3] = assay: Intracellular superoxide levels; type: cell-based; details: 100 nM; for increase of intracellular superoxide compared to diluent: 16 h; for ROS levels (superoxide and hydrogen peroxide): time course
Summary of the method: (§1)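 Jurkat cells treated at 100 nM over a time course up to 16 h. Stained 30 min in the dark with dihydroethidine (superoxide, FL-3) or CM-H2DCF-DA (hydrogen peroxide, FL-1); flow cytometry, mean fluorescence reported. Compared with DMSO-treated cells by ANOVA and Bonferroni post-test.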

Jurkat cells [4] = assay: Intracellular hydrogen peroxide levels; type: cell-based; details: 100 nM, time course
Summary of the method: as §1

[5] = target: chymotrypsin-like (CT-L) activity of the proteasome (Homo sapiens, UniProt P28074); assay: Chymotrypsin-like proteasome activity in treated Jurkat cells; type: cell-based; details: for CT-L activity over time (recovery or sustained inhibition): 1 h to 16 h
[6] = test system: β5 protein (chymotryptic-like subunit of the proteasome); assay: β5 subunit protein level by western blot; type: cell-based; details: Jurkat cells, 100 nM, 1, 6 and 12 h
[7] = target: trypsin-like (T-L) activity of the proteasome (Homo sapiens, UniProt Q99436); assay: Trypsin-like proteasome activity in treated Jurkat cells; type: cell-based
Summary of the method: (§2)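 Jurkat cells dosed 1 h or 12 h at equipotent concentrations chosen from 24 h DNA-fragmentation dose-response. Caspase-like activity read as z-LLE-amc hydrolysis; trypsin-like as […] hydrolysis. Fluorescence at ex 380/em 460 nm (RFU), normalized to DMSO-treated cells as 100%. Mean ± SD of three independent experiments; two-way ANOVA with Bonferroni post-test.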

[8] = target: caspase-like (C-L) activity of the proteasome (Homo sapiens, UniProt P28072); assay: Caspase-like proteasome activity in treated Jurkat cells; type: cell-based; details: for inhibition of C-L activity: Jurkat cells, equipotent concentrations (4.5 μM NPI-2078, 1 μM NPI-2104, 25 nM marizomib)
Summary of the method: as §2

Jurkat cells [9] = assay: Cell size by forward scatter versus side scatter; type: cell-based; details: 100 nM, 24 h
Summary of the method: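 Jurkat cells treated 24 h, then analysed by flow cytometry. Cell size judged on forward- versus side-scatter plots, with a gate set on the DMSO control population to detect size shifts after treatment.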

caspase-8 = assay: Caspase-8 activation by western blot; type: cell-based; details: Jurkat cells, 6 h
Summary of the method: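 Jurkat cells treated 6 h at 100 nM. Lysates from 5x10^6 cells; 50 μg protein run on SDS-PAGE, transferred to nitrocellulose, probed with caspase-8 antibody (1:500) detecting pro- and cleaved forms, then secondary (1:5000). Antibodies in 5% milk/TBS, 0.005% Tween; ECL detection. Densitometry given as cleaved:pro-caspase-8 ratio.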

proteasomal activities = details: leukemia cells; cited from earlier work
PARP = PARP cleavage by western blot; type: cell-based; details: Jurkat cells, 100 nM, 16 h
Summary of the method: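 Jurkat cells exposed to 100 nM for 16 h. Lysates from 5x10^6 cells; 50 μg protein by SDS-PAGE, nitrocellulose transfer, PARP antibody 1:2000, secondary 1:5000, diluted in 5% milk/TBS with 0.005% Tween; ECL detection. Cleaved PARP band quantified by densitometry, normalized to actin.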

Jurkat cells [10] = assay: Nuclear morphology by Hoechst staining; type: cell-based; details: 100 nM, 24 h
Summary of the method: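 Jurkat cells exposed 24 h at 100 nM; 10,000 cells stained with 5 μM Hoechst 33342 for 20 min, cytocentrifuged onto slides and examined by fluorescence microscopy for nuclear shrinkage and fragmentation.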

[11] = equipotent concentrations (4.5 μM NPI-2078, 1 μM NPI-2104, 25 nM marizomib), 12 h
[12] = equipotent concentrations (4.5 μM NPI-2078, 1 μM NPI-2104, 25 nM marizomib), 1 h
[13] = equipotent concentrations (4.5 μM NPI-2078, 1 μM NPI-2104, 25 nM marizomib)

## CC(=O)N[C@@H](CS)C(=O)O [NAC, N-acetyl cysteine, reference compound]
Jurkat cells [1]; 24 mM NAC before 100 nM analogs
  effect of antioxidant pretreatment on DNA fragmentation induced by LG analogs: attenuated
Jurkat cells [2]; 24 mM
  toxicity as single agent: did not have toxic effects
Jurkat cells [2]; 24 mM NAC before 100 nM analogs, 24 h
  effect of antioxidant pretreatment on viability loss by LG analogs: offered protection

## CC12OC(=O)C1(C(O)C1C=CCCC1)NC(=O)C2CCBr (stereo not drawn) [NPI-2053]
Jurkat cells [3]
  increase of intracellular superoxide compared to diluent: over 7 fold
Jurkat cells [4]
  hydrogen peroxide levels compared to diluent: steadily increased

## CC12OC(=O)C1(C(O)C1CCCCC1)NC(=O)C2CCCl (stereo not drawn) [NPI-2056]
Jurkat cells [1]; 100 nM
  DNA fragmentation: less DNA fragmentation
Jurkat cells [3]
  increase of intracellular superoxide compared to diluent: over 7 fold
[5]; 100 nM
  CT-L activity over time (recovery or sustained inhibition): partial recovery
Jurkat cells [4]
  hydrogen peroxide levels compared to diluent: steadily increased
Jurkat cells [2]; 24 h
  cell viability (trypan blue exclusion): more viable cells

## CC12OC(=O)C1(C(O)C1C=CCCC1)NC(=O)C2CCI (stereo not drawn) [NPI-2070]
Jurkat cells [3]
  increase of intracellular superoxide compared to diluent: over 7 fold
Jurkat cells [4]
  hydrogen peroxide levels compared to diluent: steadily increased

## CC12OC(=O)C1(C(O)C1C=CCCC1)NC(=O)C2CCN=[N+]=[N-] (stereo not drawn) [NPI-2078]
[6]
  level of β5 protein: Neither inhibitor decreased levels of β5 protein
[7]; [11]
  inhibition of T-L activity: ~5%
Jurkat cells [3]
  ROS levels (superoxide and hydrogen peroxide): weak
[5]; [12]
  CT-L activity, % of control: 10%
[5]; [11]
  inhibition of CT-L activity: 70%
[8]; 1 h
  inhibition of C-L activity: ≥ 95%
[8]; 12 h
  inhibition of C-L activity: > 65%
Jurkat cells [9]
  change in cell size compared to control population: did not show a large change in cell size
caspase-8; [13]
  caspase-8 activation (cleavage of pro-caspase-8): caspase-8 activation occurred
Jurkat cells [2]; 24 h
  cell viability (trypan blue exclusion): did not affect viability

## CC12OC(=O)C1(C(O)C1C=CCCC1)NC(=O)C2CCSC#N (stereo not drawn) [NPI-2104]
[7]; equipotent concentrations (1 μM NPI-2104, 25 nM marizomib), 1 h
  inhibition of T-L activity: 11%
[7]; [11]
  inhibition of T-L activity: > 30%
Jurkat cells [3]
  ROS levels (superoxide and hydrogen peroxide): weak
[5]; 100 nM, 1 h
  inhibition of CT-L activity: about 90%
[5]; 100 nM
  CT-L activity over time (recovery or sustained inhibition): recovered
[5]; 100 nM, 12 h
  CT-L activity, % of control: 64.5%
[5]; equipotent concentration (1 μM NPI-2104), 12 h
  CT-L activity, % of control: 28.6%
[5]; [12]
  CT-L activity, % of control: 10%
[5]; [11]
  inhibition of CT-L activity: 70%
[8]; 1 h
  inhibition of C-L activity: ≥ 95%
[8]; 12 h
  inhibition of C-L activity: > 65%
caspase-8; 100 nM
  caspase-8 activation (cleavage of pro-caspase-8): weakly activated
caspase-8; [13]
  caspase-8 activation (cleavage of pro-caspase-8): caspase-8 activation occurred
Jurkat cells [2]; 24 h
  cell viability (trypan blue exclusion): did not affect viability

## Cc1ccc(S(=O)(=O)OCCC2C(=O)NC3(C(O)C4C=CCCC4)C(=O)OC23C)cc1 (stereo not drawn) [NPI-2151]
Jurkat cells [3]
  increase of intracellular superoxide compared to diluent: over 7 fold
Jurkat cells [4]
  hydrogen peroxide levels compared to diluent: steadily increased

## C[C@@]12OC(=O)[C@]1([C@@H](O)[C@@H]1C=CCCC1)NC(=O)[C@@H]2CCCl [marizomib, Marizomib, reference compound]
[6]
  level of β5 protein: Neither inhibitor decreased levels of β5 protein
Proteasomal activities
  profile of inhibition of proteasome activities: blocking the CT-L and C-L activities potently, while T-L activity is inhibited to a lesser extent
[5]; [11]
  inhibition of CT-L activity: sustained
[8]; 12 h
  inhibition of C-L activity: sustained
[8]; Jurkat, read-out: inhibition of C-L activity
  inhibition at 0.025 µM: 88%
Jurkat cells [9]
  change in cell size compared to control population: altered cell size
PARP
  PARP cleavage: PARP cleavage occurred
caspase-8; [13]
  caspase-8 activation (cleavage of pro-caspase-8): caspase-8 activation occurred
Jurkat cells [10]
  nuclear morphology (Hoechst staining): shrinkage and fragmentation of the DNA

## CC[C@H](C)[C@H](NC(=O)OCc1ccccc1)C(=O)N[C@@H](CCC(=O)OC)C(=O)N[C@H](C(=O)N[C@@H](CC(=O)OC)C(=O)CF)[C@@H](C)O [z-IETD-fmk] (Cbz-IE(OMe)TD(OMe)-CH2F)
Jurkat cells [1]; 25 μM z-IETD-fmk 30 min before 100 nM analogs
  effect of caspase-8 inhibitor pretreatment on analog-induced DNA fragmentation: prevented
